Test results reported in ChEMBL document CHEMBL4392863, “Spongian Diterpenes Including One with a Rearranged Skeleton from the Marine Sponge Spongia officinalis” (J Nat Prod, 2019).
One block for each compound: values may come before it.

Legend:
RAW264.7 = test: Anti-inflammatory activity in mouse RAW264.7 cells assessed as inhibition of LPS-induced NO production pre-incubated for 2 hrs before LPS stimulation for 24 hrs by nitrate/nitrite assay; assay type: functional, cell-based
In short: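 LPS-stimulated RAW264.7 macrophages were used following an earlier published protocol. Compounds from 30 mM DMSO stocks were diluted at room temperature to final test concentrations of 1−60 μM. NG-methyl-L-arginine acetate salt in DMSO served as the positive control. Inhibition of nitric oxide production was expressed as IC50.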

[1] = Cytotoxicity against mouse RAW264.7 cells assessed as reduction in cell viability incubated for 24 hrs by MTT assay; assay type: cell-based

SMILES: CNC(=N)NCCC[C@H](N)C(=O)O [TILARGININE ACETATE]
IC50 (RAW264.7): 17 µM

SMILES: C[C@]12C[C@@H](O)C(=O)[C@](C)(CO)[C@@H]1CC[C@@]1(CO)c3cocc3CC[C@@H]12
CC50 at 24 h [1]: > 60 µM
IC50 (RAW264.7): > 60 µM

SMILES: C[C@]12CC(=O)[C@H](O)[C@](C)(CO)[C@@H]1CC[C@@]1(CO)c3cocc3CC[C@@H]12
CC50 at 24 h [1]: > 60 µM
IC50 (RAW264.7): 20 µM

SMILES: CO[C@@H]1O[C@H](OC)C2=C1CC[C@H]1[C@@]2(CO)CC[C@@H]2[C@]1(C)CC(=O)[C@H](O)[C@]2(C)CO
CC50 at 24 h [1]: > 60 µM
IC50 (RAW264.7): 22 µM

SMILES: C[C@]12[C@@H](O)[C@]3(O)C(=O)OC[C@]3(C)[C@@H]1CC[C@@]1(CO)c3cocc3CC[C@@H]12
CC50 at 24 h [1]: > 60 µM
IC50 (RAW264.7): 32 µM

The next compounds have a lower IC50 (RAW264.7) than those just listed; values first:

IC50 (RAW264.7): 15 µM
SMILES: CC(=O)OC[C@@]12CC[C@@H]3[C@](C)(CC(=O)[C@H](O)[C@]3(C)CO)[C@H]1CCc1cocc12
CC50 at 24 h [1]: > 60 µM

IC50 (RAW264.7): 12 µM
SMILES: CCO[C@H]1OC(=O)C2=C1[C@]1(CO)CC[C@@H]3[C@](C)(CC(=O)[C@H](O)[C@]3(C)CO)[C@H]1CC2
CC50 at 24 h [1]: > 60 µM

IC50 (RAW264.7): 12 µM
SMILES: CC(=O)OC[C@@]12CC[C@@H]3[C@](C)(CC(=O)[C@@H](O)[C@]3(C)CO)[C@H]1CCc1cocc12
CC50 at 24 h [1]: > 60 µM
